ChEMBL document CHEMBL1144298, “Novel 3-aminochromans as potential pharmacological tools for the serotonin 5-HT(7) receptor” (Bioorg Med Chem Lett, 2005)

Key:
Rattus norvegicus = species: Rattus norvegicus; test: Ratio of binding affinity for serotonin 5-HT1A to serotonin 5-HT7
[1] = biological target: 5-hydroxytryptamine receptor 7 (Rattus norvegicus, UniProt P32305); test: Binding affinity for rat serotonin 5-HT7 receptor expressed in Sf9 cells using [3H]5-HT radioligand
Outline: (§1)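 In vitro radioligand binding on cloned receptors. For 5-HT7, cloned rat receptor expressed in Sf9 cells was labeled with [3H]5-HT. For 5-HT1A, cloned receptor expressed in CHO cells was labeled with [3H]8-OH-DPAT.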

[2] = biological target: 5-hydroxytryptamine receptor 7 (Rattus norvegicus) (UniProt P32305); test: Efficacy at the 5-HT7 receptor by measuring its effect on cAMP production in CHO cells; type: functional, cell-based
5-hydroxytryptamine receptor 7 (Rattus norvegicus), sequence (P32305 whole entry): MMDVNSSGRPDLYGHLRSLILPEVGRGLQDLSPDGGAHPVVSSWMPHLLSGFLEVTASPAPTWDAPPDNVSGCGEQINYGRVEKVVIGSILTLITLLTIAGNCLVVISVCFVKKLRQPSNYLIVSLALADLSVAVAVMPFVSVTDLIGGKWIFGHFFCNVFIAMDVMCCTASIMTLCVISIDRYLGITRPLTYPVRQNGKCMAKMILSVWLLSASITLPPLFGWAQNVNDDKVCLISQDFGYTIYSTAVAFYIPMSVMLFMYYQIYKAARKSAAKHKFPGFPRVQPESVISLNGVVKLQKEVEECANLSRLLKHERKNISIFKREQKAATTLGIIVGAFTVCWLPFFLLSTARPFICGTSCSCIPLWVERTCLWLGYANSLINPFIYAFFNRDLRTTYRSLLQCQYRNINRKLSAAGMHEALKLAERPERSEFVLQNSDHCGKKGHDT

[3] = Binding affinity for rat serotonin 5-HT1A receptor using [3H]8-OH-DPAT as radioligand expressed in CHO cells; type: cell-based; outline: as §1

5-hydroxytryptamine receptor 7, sequence (P32305 whole entry): as above

SMILES: COc1cccc(OC)c1-c1cccc2c1OC[C@@H](N(C)C)C2
- Ratio (Rattus norvegicus): > 189
- Ki [1]: 5.29 nM
- Efficacy [2]: 28%
- Ki [3]: > 1000 nM

SMILES: CN(C)[C@@H]1COc2ccc(-c3c(O)cccc3O)cc2C1
- Ki [1]: > 1000 nM

SMILES: CCCN(CCC)[C@H]1COc2c(cccc2-c2c(OC)cccc2OC)C1
- Ratio (Rattus norvegicus): 27
- Ki [3]: 174 nM

SMILES: O=S(=O)(c1ccc2cc[nH]c2c1)N1CCC[C@@H]1CCN1CCC(Oc2ccc(Cl)cc2)CC1
- Ratio (Rattus norvegicus): 282
- Ki [1]: 1.99 nM
- Efficacy ([2]; filed as antagonist): Antagonist
- Ki [3]: 562 nM

SMILES: Cc1cccc(C)c1-c1ccc2c(c1)C[C@H](N(C)C)CO2
- Ratio (Rattus norvegicus): 6
- Ki [1]: 13.4 nM
- Efficacy [2]: 76%
- Ki [3]: 75.1 nM

SMILES: COc1c(-c2ccc3c(c2)C[C@H](N(C)C)CO3)ccc2ccccc12
- Ratio (Rattus norvegicus): 8
- Ki [1]: 75.9 nM
- Ki [3]: 594 nM

SMILES: CN(C)[C@@H]1COc2ccc(-c3ccccc3)cc2C1
- Ki [1]: > 1000 nM

SMILES: COc1cccc(OC)c1-c1ccc2c(c1)C[C@H](N(C)C)CO2
- Ki [1]: 367 nM
